Measurements published in ChEMBL document CHEMBL1909618, “Non-steroidal dissociated glucocorticoid agonists: indoles as A-ring mimetics and function-regulating pharmacophores” (Bioorg Med Chem Lett, 2011).
Calls of active or inactive are those of the source. No cut-off for these calls is given here.

Tests used:
Glucocorticoid receptor [1] = target: T1, Glucocorticoid receptor (Homo sapiens, UniProt P04150); assay: Displacement of tetramethylrhodamine-labeled Dexamethasone from human recombinant glucocorticoid receptor expressed in baculovirus infected insect cells by fluorescence polarization assay
T1 sequence (P04150 whole entry): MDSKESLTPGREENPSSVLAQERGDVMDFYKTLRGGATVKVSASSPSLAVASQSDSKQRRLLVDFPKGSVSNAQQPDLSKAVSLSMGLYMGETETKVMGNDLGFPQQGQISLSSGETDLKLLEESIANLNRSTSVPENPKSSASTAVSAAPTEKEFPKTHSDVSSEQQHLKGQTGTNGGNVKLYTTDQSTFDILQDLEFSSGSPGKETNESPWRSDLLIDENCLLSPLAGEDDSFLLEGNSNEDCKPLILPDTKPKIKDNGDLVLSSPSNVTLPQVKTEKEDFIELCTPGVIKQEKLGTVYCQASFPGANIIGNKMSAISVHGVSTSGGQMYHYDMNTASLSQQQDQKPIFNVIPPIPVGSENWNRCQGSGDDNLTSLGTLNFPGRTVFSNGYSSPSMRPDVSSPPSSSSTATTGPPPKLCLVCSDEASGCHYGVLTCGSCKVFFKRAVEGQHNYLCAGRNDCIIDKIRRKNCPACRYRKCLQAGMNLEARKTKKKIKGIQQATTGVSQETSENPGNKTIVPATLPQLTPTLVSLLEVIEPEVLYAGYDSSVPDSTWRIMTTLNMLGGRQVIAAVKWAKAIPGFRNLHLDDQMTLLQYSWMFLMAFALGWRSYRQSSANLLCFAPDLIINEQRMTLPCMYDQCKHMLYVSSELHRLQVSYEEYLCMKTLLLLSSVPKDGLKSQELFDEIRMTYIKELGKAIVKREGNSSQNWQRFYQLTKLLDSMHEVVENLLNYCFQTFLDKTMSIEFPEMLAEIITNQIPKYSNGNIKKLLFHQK

[2] = target: T2, Glucocorticoid receptor (Homo sapiens) (UniProt P04150); assay: Transactivation activity of glucocorticoid receptor in HFF assessed as induction of aromatase activity by measuring beta-estradiol activity after 18 to 24 hrs by ELISA relative to Dexamethasone
T2 sequence (whole entry): T1 sequence (P04150 whole entry)

Glucocorticoid receptor [3] = target: T1, Glucocorticoid receptor; assay: Transactivation activity of glucocorticoid receptor in HFF assessed as induction of aromatase activity by measuring beta-estradiol activity after 18 to 24 hrs by ELISA; conditions: read-out: EC50
Progesterone receptor = target: T3, Progesterone receptor (Homo sapiens, UniProt P06401); assay: Displacement of tetramethylrhodamine-labeled RU-486 from human recombinant progesterone receptor expressed in baculovirus infected insect cells by fluorescence polarization assay
T3 sequence (P06401 whole entry): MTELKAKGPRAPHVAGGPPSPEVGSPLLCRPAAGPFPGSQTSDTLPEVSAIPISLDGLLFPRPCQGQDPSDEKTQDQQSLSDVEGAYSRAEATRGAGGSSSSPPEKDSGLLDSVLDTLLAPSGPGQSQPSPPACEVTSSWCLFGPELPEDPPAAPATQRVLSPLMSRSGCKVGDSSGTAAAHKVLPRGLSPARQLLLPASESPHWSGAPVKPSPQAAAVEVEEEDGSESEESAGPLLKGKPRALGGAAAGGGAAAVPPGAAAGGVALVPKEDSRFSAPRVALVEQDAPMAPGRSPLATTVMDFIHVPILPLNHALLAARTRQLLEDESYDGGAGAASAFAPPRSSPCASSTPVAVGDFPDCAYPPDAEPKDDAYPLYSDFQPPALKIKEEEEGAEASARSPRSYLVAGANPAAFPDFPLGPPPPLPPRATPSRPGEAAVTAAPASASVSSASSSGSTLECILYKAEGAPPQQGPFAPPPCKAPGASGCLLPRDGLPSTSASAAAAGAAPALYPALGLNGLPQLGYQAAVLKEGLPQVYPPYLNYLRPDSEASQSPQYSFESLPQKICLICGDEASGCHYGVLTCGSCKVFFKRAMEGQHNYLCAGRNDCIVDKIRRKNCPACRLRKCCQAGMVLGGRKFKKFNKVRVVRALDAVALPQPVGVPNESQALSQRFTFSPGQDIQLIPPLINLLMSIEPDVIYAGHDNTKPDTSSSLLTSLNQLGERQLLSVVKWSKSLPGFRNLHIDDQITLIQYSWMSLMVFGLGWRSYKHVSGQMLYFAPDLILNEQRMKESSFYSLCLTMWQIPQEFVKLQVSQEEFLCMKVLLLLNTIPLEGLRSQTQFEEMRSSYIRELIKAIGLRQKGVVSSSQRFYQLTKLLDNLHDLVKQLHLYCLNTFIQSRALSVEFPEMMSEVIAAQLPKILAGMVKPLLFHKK
How it was run: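 Fluorescence polarization competition assays with recombinant human receptors in lysates of baculovirus-infected insect cells. Reactions contained 1% DMSO and ran 1 h at room temperature.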

Glucocorticoid receptor [4] = target: T1, Glucocorticoid receptor; assay: Agonist activity at glucocorticoid receptor in HFF assessed as inhibition of IL1-induced IL-6 production after 18 to 24 hrs; type: functional
[5] = target: T4, Androgen receptor (Homo sapiens) (UniProt P10275); assay: Displacement of [3H]-testosterone from human recombinant androgen receptor expressed in baculovirus infected insect cells at 1100 nM
T4 sequence (whole entry): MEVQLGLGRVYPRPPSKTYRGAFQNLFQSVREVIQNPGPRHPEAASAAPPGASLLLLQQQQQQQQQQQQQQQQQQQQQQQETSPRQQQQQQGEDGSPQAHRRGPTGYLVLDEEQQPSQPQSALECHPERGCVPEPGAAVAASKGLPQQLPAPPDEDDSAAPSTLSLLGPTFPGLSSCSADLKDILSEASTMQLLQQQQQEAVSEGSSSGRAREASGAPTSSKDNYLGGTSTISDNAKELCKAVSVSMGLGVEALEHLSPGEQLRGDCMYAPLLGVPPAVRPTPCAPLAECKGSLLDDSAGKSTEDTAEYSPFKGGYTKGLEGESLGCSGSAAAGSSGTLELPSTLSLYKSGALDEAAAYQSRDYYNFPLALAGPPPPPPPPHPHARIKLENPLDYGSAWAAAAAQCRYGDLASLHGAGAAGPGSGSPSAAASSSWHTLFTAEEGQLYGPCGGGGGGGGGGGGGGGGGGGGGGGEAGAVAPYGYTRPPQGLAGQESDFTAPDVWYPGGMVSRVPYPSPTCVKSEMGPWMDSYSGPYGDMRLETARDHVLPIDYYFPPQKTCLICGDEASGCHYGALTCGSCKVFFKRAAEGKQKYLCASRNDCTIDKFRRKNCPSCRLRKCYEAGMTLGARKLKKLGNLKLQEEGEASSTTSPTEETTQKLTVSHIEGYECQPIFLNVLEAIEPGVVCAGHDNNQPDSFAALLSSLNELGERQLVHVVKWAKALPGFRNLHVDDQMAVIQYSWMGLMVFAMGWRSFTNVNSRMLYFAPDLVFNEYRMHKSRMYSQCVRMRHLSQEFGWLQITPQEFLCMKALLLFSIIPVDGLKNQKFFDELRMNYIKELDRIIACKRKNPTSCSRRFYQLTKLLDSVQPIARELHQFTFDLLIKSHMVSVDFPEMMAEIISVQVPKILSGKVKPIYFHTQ
How it was run: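 Competition of test compound at a single concentration against 10 nM ³H-testosterone for binding to recombinant human AR in lysates of baculovirus-infected cells. Dihydrotestosterone at 2 µM served as the positive control. Results are expressed as % of control.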

Mus musculus [6] = assay: Toxicity in B10.R3 mouse collagen-induced arthritis model assessed as change in body weight at 30 mg/kg, po qd for 5 weeks relative to control; type: organism-based; design: dose 30 mg/kg, route oral; conditions: in vivo, 840 h
Mus musculus [7] = assay: Toxicity in B10.R3 mouse collagen-induced arthritis model assessed as change in serum triglyceride level at 30 mg/kg, po qd for 5 weeks relative to control; type: organism-based; design: dose 30 mg/kg, route oral; conditions: in vivo, 840 h
How it was run: (§1)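 Arthritic B10.RIII CIA mice were dosed orally once daily for 5 weeks. At day 35 they were anesthetized with ketamine (50 mg/kg) and xylazine (15 mg/kg). Body fat was assessed by whole-body density scan. Serum triglycerides were measured by enzymatic kit (Wako L-Type TG-H) and free fatty acids by NEFA-C. Results are expressed as % change versus vehicle and compared by t-test.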

Mus musculus [8] = assay: Toxicity in B10.R3 mouse collagen-induced arthritis model assessed as change in body weight at 3 mg/kg, po qd for 5 weeks relative to control; type: organism-based; design: dose 3 mg/kg, route oral; conditions: in vivo, 840 h
Mus musculus [9] = assay: Antiarthritic activity in B10.R3 mouse collagen-induced arthritis model assessed as AUC of disease progression inhibition at 10 mg/kg, po qd for 5 weeks; type: functional; conditions: B10.R3, 840 h
How it was run: (§2)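 B10.RIII mice immunized with porcine type II collagen plus complete Freund's adjuvant were enrolled at the first signs of arthritis. They were dosed orally once daily for 5 weeks; vehicle was 30% Cremophor RH. All four paws were scored 1–4 (maximum 16 per animal). Disease-score AUCs from 10 mice per group were compared with vehicle by Mann–Whitney test.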

Mus musculus [10] = assay: Toxicity in B10.R3 mouse collagen-induced arthritis model assessed as change in serum free fatty acids level at 3 mg/kg, po qd for 5 weeks relative to control; type: organism-based; design: dose 3 mg/kg, route oral; conditions: in vivo, 840 h; how it was run: as §1
Mus musculus [11] = assay: Toxicity in B10.R3 mouse collagen-induced arthritis model assessed as change in serum insulin level at 3 mg/kg, po qd for 5 weeks by ELISA relative to control; type: organism-based; design: dose 3 mg/kg, route oral; conditions: in vivo, 840 h
Mus musculus [12] = assay: Toxicity in B10.R3 mouse collagen-induced arthritis model assessed as change in body fat level at 3 mg/kg, po qd for 5 weeks relative to control; type: organism-based; design: dose 3 mg/kg, route oral; conditions: in vivo, 840 h; how it was run: as §1
Mus musculus [13] = assay: Antiinflammatory activity in mouse plasma assessed as inhibition of LPS-induced TNFalpha production at 10 mg/kg, po administered 1 hr before LPS challenge measured after 1 hr; type: functional
How it was run: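 Mice received compound orally in Cremophor RH 1 h before LPS challenge. Plasma TNF-α was measured 1 h after challenge. n = 8 per group; doses were 3 and 10 mg/kg.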

Mus musculus [14] = assay: Antiarthritic activity in B10.R3 mouse collagen-induced arthritis model assessed as AUC of disease progression inhibition at 30 mg/kg, po qd for 5 weeks; type: functional; conditions: B10.R3, 840 h; how it was run: as §2
Mus musculus [15] = assay: Toxicity in B10.R3 mouse collagen-induced arthritis model assessed as change in serum insulin level at 30 mg/kg, po qd for 5 weeks by ELISA relative to control; type: organism-based; design: dose 30 mg/kg, route oral; conditions: in vivo, 840 h
Mus musculus [16] = assay: Toxicity in B10.R3 mouse collagen-induced arthritis model assessed as change in serum free fatty acids level at 30 mg/kg, po qd for 5 weeks relative to control; type: organism-based; design: dose 30 mg/kg, route oral; conditions: in vivo, 840 h; how it was run: as §1
Mus musculus [17] = species on record: Mus musculus; assay: animal or person; conditions: B10.R3, po, 840 h, read-out: INH
Mus musculus [18] = assay: Toxicity in B10.R3 mouse collagen-induced arthritis model assessed as change in body fat level at 30 mg/kg, po qd for 5 weeks relative to control; type: organism-based; design: dose 30 mg/kg, route oral; conditions: in vivo, 840 h; how it was run: as §1
Mus musculus [19] = assay: Toxicity in B10.R3 mouse collagen-induced arthritis model assessed as change in serum triglyceride level at 3 mg/kg, po qd for 5 weeks relative to control; type: organism-based; design: dose 3 mg/kg, route oral; conditions: in vivo, 840 h; how it was run: as §1

IC50 (Glucocorticoid receptor [1]) | Efficacy [2] | EC50 (Glucocorticoid receptor [3]) | IC50 (Progesterone receptor) | IC50 (Glucocorticoid receptor [4]) | Activity [5] | SMILES | Activity (Mus musculus [6]) | Activity (Mus musculus [7]) | Activity (Mus musculus [8]) | inhibition in vivo at 10 mg/kg (Mus musculus [9]) | Activity (Mus musculus [10]) | Activity (Mus musculus [11]) | Activity (Mus musculus [12]) | inhibition in vivo at 10 mg/kg (Mus musculus [13]) | inhibition in vivo at 30 mg/kg (Mus musculus [14]) | Activity (Mus musculus [15]) | Activity (Mus musculus [16]) | inhibition in vivo at 3 mg/kg (Mus musculus [17]) | Activity (Mus musculus [18]) | Activity (Mus musculus [19])
22 nM | 93% | 23 nM | 290 nM | 7 nM | inactive | COc1ccc(F)cc1C(C)(C)CC(O)(Cc1cc2ccccc2[nH]1)C(F)(F)F (racemic) |  |  |  |  |  |  |  |  |  |  |  |  |  | 
 |  |  |  |  |  | C[C@]12C=CC(=O)C=C1CC[C@@H]1[C@@H]2[C@@H](O)C[C@@]2(C)[C@H]1CC[C@]2(O)C(=O)CO [PREDNISOLONE] | 9% | 55% | 1.1% | 62% | 8% | 37% | 36% | 84% | 80% | 190% | 25% | 42% | 70% | -11%
